Data set [1] is described as follows: Inhibitory activity against purine nucleoside phosphorylases from human blood and calf spleen; NS, NI/Ino=nonsubstrate, noninhibitor/inhibitor. In kind it is tissue-based. In short, it runs like this: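 Purine nucleoside phosphorylase from calf spleen (0.18 unit·mL⁻¹) or human blood (9 units·mL⁻¹) at 37 °C in 50 mM phosphate pH 7.5. Substrate tests used 50 μM nucleoside. Inhibition used 40 μM inosine with 100 μM test compound. Reaction media were analysed by C-18 HPLC.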

Data set [2] has as its target T1, Adenosine deaminase (Bos taurus) (UniProt P56658).
T1 sequence (whole entry): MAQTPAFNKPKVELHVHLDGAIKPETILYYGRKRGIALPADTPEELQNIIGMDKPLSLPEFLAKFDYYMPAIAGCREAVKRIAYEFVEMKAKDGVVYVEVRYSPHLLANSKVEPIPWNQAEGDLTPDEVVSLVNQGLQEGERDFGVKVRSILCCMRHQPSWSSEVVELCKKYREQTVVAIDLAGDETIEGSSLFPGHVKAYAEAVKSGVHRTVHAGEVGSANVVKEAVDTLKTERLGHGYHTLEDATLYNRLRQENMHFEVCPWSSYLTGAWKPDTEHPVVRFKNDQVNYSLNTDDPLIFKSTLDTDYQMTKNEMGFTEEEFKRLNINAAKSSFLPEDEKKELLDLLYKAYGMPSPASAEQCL
The experiment in a line: Inhibitory activity against bovine adenosine deaminase; very weak substrate or inhibitor. In short, it runs like this:
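Adenosine deaminase (calf intestinal mucosa, type VIII) at 37 °C in 50 mM phosphate pH 7.5. Substrate tests used 20–80 μM nucleoside and 0.01–1 unit enzyme, with HPLC product analysis. Inhibition was read by UV spectrometry with adenosine 20–100 μM. Ki was taken from Lineweaver–Burk plots assuming competitive inhibition.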

Data set [3] has as its system Nc1ncnc2c1ncn2[C@H]1CC[C@@H](CO)O1. In words: Inhibitory activity against Cytidine Kinase. In a few lines: (§1)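 Recombinant human deoxycytidine kinase (expressed in E. coli, purified) at 37 °C. Monophosphate formation measured by C-18 HPLC. Km and Vm from Lineweaver–Burk plots.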
For data set [4], the system named is Nc1ncnc2c1ncn2[C@H]1C=C[C@@H](CO)O1. The experiment in a line: Inhibitory activity against human deoxycytidine kinase. In short, it runs like this: as §1

Chain of Deoxycytidine kinase (Homo sapiens), P27707 (P27707 whole entry): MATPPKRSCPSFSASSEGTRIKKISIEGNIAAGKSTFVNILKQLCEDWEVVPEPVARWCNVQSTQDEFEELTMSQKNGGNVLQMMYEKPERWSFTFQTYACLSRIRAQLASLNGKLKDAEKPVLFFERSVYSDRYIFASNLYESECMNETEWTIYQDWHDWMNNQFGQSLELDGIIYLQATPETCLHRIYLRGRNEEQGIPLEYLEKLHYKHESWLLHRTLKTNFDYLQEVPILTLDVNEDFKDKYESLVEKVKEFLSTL

On to `Nc1ncnc2c1ncn2[C@H]1CC[C@@H](CO)O1`, for which the Km entry in data set [1] was “NS, NI/Ino”.

For `Nc1ncnc2c1ncn2[C@H]1C=C[C@@H](CO)O1`, in data set [2], the inhibition result was “very weak substrate or inhibitor”. Moreover, the Km entry in data set [1] is given as “NS, NI/Ino”.

For “Deoxycytidine kinase (Homo sapiens), P27707”, the Km in data set [3] was 220 µM; in data set [4], 620 µM.

The values are drawn from ChEMBL document CHEMBL1130251, “Enzymatic properties of the unnatural beta-L-enantiomers of 2',3'-dideoxyadenosine and 2',3'-didehydro-2',3'-dideoxyadenosine” (J Med Chem, 1997).
